Experimental data: ChEMBL document CHEMBL4017487, “Design and Synthesis of γ- and δ-Lactam M1 Positive Allosteric Modulators (PAMs): Convulsion and Cholinergic Toxicity of an M1-Selective PAM with Weak Agonist Activity” (J Med Chem, 2017); call rule not given here

Experiments:
Canis familiaris [1] = assay: Cholinergic toxicity in dog assessed as circling behaviour at 5 mg/kg, po administered as single dose using spray dried dispersion formulation after 4.3 hrs; assay type: organism-based, Canis lupus familiaris; details: in vivo
In short: (§1)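 Dog single oral dose escalation: 1/sex at 5 mg/kg for each formulation; 1 female at 15 mg/kg. Spray-dried dispersion: 23% drug loading with 0.5% methylcellulose and 100 mM citrate buffer. Clinical signs timed in approximate hours postdose; unbound plasma Cmax.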

Canis familiaris [2] = assay: Unbound Cmax in dog plasma at 5 mg/kg, po administered as single dose using hydroxypropyl cellulose/docusate sodium formulation; assay type: ADME, organism-based, Canis lupus familiaris; details: in vivo
In short: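 Dogs given a single oral 5 mg/kg dose as a nanosuspension (hydroxypropyl cellulose SL, 0.05% docusate sodium in purified water), 1/sex. Unbound plasma Cmax and AUC determined, with clinical signs monitored at approximate hours postdose.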

[3] = Ratio of AUC in rat brain to plasma at 2 mg/kg, po or 0.5 mg/kg, iv administered as single bolus dose; assay type: ADME, organism-based; details: read-out: Ratio AUC
In short: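 Brain/plasma ratio computed from AUC of total drug in brain and total drug in plasma.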

[4] = target: T1, Muscarinic acetylcholine receptor M4 (Homo sapiens, UniProt P08173); assay: Positive allosteric modulation of human muscarinic acetylcholine receptor M4 expressed in CHO cells assessed as increase in acetylcholine-induced cAMP accumulation up to 10 uM after 2 hrs by cAMP-Glo assay; assay type: cell-based
T1 sequence (P08173 whole entry): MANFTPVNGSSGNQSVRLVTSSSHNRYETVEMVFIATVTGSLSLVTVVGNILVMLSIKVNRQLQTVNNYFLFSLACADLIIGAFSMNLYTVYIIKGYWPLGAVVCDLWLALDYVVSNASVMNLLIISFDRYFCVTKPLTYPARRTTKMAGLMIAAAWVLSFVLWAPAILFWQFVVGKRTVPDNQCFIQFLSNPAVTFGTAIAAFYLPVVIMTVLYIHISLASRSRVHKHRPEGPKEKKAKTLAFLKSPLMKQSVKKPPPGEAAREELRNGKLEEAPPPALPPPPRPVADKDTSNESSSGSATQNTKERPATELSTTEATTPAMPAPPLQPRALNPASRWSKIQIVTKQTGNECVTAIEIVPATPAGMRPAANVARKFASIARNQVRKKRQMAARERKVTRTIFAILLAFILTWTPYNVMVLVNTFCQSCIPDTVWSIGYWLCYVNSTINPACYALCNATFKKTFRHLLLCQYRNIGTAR
In short: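 Recombinant functional human M2–M5 assays, each run in agonist and PAM modes at concentrations up to 10 μM.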

[5] = Unbound plasma concentration in iv or po dosed mouse; assay type: ADME, organism-based
Brain = assay: Unbound brain concentration in scopolamine-induced memory impairment Wistar rat model at 0.32 mg/kg, sc measured after 1.25 hrs by LC-MS/MS analysis; assay type: ADME, organism-based; details: in vivo
[6] = target: T2, Muscarinic acetylcholine receptor M1 (Homo sapiens, UniProt P11229); assay: Agonist activity at human muscarinic acetylcholine receptor M1 expressed in CHO cells at 30 uM by beta-arrestin recruitment assay relative to acetylcholine; assay type: cell-based
T2 sequence (P11229 whole entry): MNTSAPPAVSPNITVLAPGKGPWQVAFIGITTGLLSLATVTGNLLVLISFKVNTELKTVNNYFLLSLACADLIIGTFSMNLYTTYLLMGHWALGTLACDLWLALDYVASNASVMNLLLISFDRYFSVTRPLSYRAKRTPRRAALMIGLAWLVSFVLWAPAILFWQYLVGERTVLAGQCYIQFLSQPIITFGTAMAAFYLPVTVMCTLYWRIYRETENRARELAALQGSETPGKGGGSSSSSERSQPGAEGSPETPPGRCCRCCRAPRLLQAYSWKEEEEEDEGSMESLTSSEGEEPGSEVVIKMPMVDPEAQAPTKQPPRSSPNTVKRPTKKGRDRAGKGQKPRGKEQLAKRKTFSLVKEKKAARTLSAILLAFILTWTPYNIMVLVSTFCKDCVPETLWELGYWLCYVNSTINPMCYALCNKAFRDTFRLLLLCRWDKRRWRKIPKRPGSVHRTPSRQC

[7] = Unbound plasma concentration in rat at 2 mg/kg, po or 0.5 mg/kg, iv administered as single bolus dose; assay type: ADME, organism-based
In short: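 Rat PK: IV bolus given as a solution, 0.5 mg/kg in 20% HPBCD; oral dose given as a suspension, 2 mg/kg in 0.5% methylcellulose. Fraction unbound in plasma determined.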

Rattus norvegicus = assay: Toxicity in rat assessed as convulsions at 45 mg/kg, po administered as single dose after 1 to 6 hrs; assay type: organism-based; details: in vivo
[8] = target: T2, Muscarinic acetylcholine receptor M1; assay: Ratio of positive allosteric modulation of human muscarinic acetylcholine receptor M1 expressed in CHO cells assessed as increase in acetylcholine-induced beta-arrestin recruitment by measuring functional co-operativity with acetylcholine to Kb for human muscarinic acetylcholine receptor M1 expressed in CHO cells assessed as increase in beta-arrestin recruitment; assay type: ADME, cell-based
Canis familiaris [9] = assay: Unbound Cmax in dog plasma at 5 mg/kg, po administered as single dose using spray dried dispersion formulation; assay type: ADME, organism-based, Canis lupus familiaris; details: in vivo
Plasma [10] = assay: Unbound plasma concentration in scopolamine-induced memory impairment Wistar rat model at 0.32 mg/kg, sc measured after 1.25 hrs by LC-MS/MS analysis; assay type: ADME, organism-based; details: in vivo
In short: (§2)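 Rats from a satellite group of the scopolamine (0.32 mg/kg) Morris water maze study, N = 2/dose. Dosed sc as a solution in 20% hydroxypropyl β-cyclodextrin. Compound concentrations measured in plasma only at T = 1.25 h.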

Canis familiaris [11] = assay: Toxicity in dog assessed as convulsion at 15 mg/kg, po administered as single dose using spray dried dispersion formulation after 1.2 hrs; assay type: organism-based, Canis lupus familiaris; details: in vivo; in short: as §1
Plasma [12] = assay: Unbound plasma concentration in scopolamine-induced memory impairment Wistar rat model at 3.2 mg/kg, sc measured after 1.25 hrs by LC-MS/MS analysis; assay type: ADME, organism-based; details: in vivo; in short: as §2
[13] = target: T2, Muscarinic acetylcholine receptor M1; assay: Activity at human muscarinic acetylcholine receptor M1 expressed in CHO cells by beta-arrestin recruitment assay; assay type: cell-based
Canis familiaris [14] = assay: Toxicity in dog assessed as vocalization at 15 mg/kg, po administered as single dose using spray dried dispersion formulation after 1 hr; assay type: organism-based, Canis lupus familiaris; details: in vivo
Canis familiaris [15] = assay: Cholinergic toxicity in dog assessed as soft stool at 5 mg/kg, po administered as single dose using spray dried dispersion formulation after 1.5 hrs; assay type: organism-based, Canis lupus familiaris; details: in vivo; in short: as §1
Plasma [16] = assay: Unbound plasma concentration in scopolamine-induced memory impairment Wistar rat model at 1 mg/kg, sc measured after 1.25 hrs by LC-MS/MS analysis; assay type: ADME, organism-based; details: in vivo; in short: as §2

Structure (SMILES): Cc1cc2c(cc1Cc1ccc(-c3cocn3)cc1)C(=O)N([C@H]1CCOC[C@@H]1O)C2
- Activity (Canis familiaris [1]): Toxic
- fCmax (Canis familiaris [2]): 303 nM
- Kp [3]: 0.2
- Activity [4]: Not Active
- fraction unbound [5]: 0.013
- Drug uptake(free) (Brain): 3.4 nM
- Activity [6]: 50%
- fraction unbound [7]: 0.035
- Activity (Rattus norvegicus): Toxic
- Ratio [8]: 100
- fCmax (Canis familiaris [9]): 446 nM
- Cp(f) (Plasma [10]): 17 nM
- Activity (Canis familiaris [11]): Toxic
- Cp(f) (Plasma [12]): 200 nM
- Kb [13]: 8 µM
- Activity (Canis familiaris [14]): Toxic
- Activity (Canis familiaris [15]): Toxic
- Cp(f) (Plasma [16]): 66 nM
